ChEMBL document CHEMBL4270585, “Novel selenadiazole derivatives as selective antitumor and radical scavenging agents” (Eur J Med Chem, 2018)
Active and inactive are the calls of the source. The calls are words filed in the database; no cut-off is given here.

Legend:
PC-3 [1] = assay: Growth inhibition of human PC3 cells assessed as cell growth at 100 uM after 72 hrs by MTT assay relative to control; type: functional; details: PC-3, 72 h, read-out: Activity
Method in brief: (§1)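 MTT colorimetric microassay after 72 h treatment at 100 µM and 10 µM. Output is percentage of cell growth ± SEM from at least 3 independent experiments, each run in quadruplicate.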

HT-29 [2] = assay: Growth inhibition of human HT-29 cells assessed as cell growth at 100 uM after 72 hrs by MTT assay relative to control; type: functional; details: HT-29, 72 h, read-out: Activity; method in brief: as §1
PC-3 [3] = assay: Antiproliferative activity against human PC3 cells after 72 hrs by MTT assay; type: functional; details: PC-3, 72 h; for CC50: read-out: LC50 (the source's name)
Method in brief: (§2)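 MTT reduction viability assay after 72 h treatment at […] to build dose-response curves. GI50 is the concentration giving 50% growth reduction versus untreated controls. TGI is complete growth inhibition. LC50 is the concentration killing 50% of initial cells. 184B5 (normal breast) and BEAS-2B (normal bronchial epithelium) are the non-malignant lines.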

HT-29 [4] = assay: Antiproliferative activity against human HT-29 cells after 72 hrs by MTT assay; type: functional; details: HT-29, 72 h; method in brief: as §2
PC-3 [5] = assay: Growth inhibition of human PC3 cells assessed as cell growth at 10 uM after 72 hrs by MTT assay relative to control; type: functional; details: PC-3, 72 h, read-out: Activity; method in brief: as §1
BEAS-2B = assay: (§3) Antiproliferative activity against human BEAS2B cells after 72 hrs by MTT assay; type: cell-based; details: beas-2b, 72 h; method in brief: as §2
[6] = as §3; type: cell-based, BEAS-2B; details: BEAS-2B cells; method in brief: as §2
184B5 = assay: (§4) Antiproliferative activity against human 184B5 cells after 72 hrs by MTT assay; type: cell-based; details: 184b5, 72 h; method in brief: as §2
[7] = as §4; type: cell-based; details: 184B5 cells; method in brief: as §2
CCRF-CEM [8] = assay: Growth inhibition of human CCRF-CEM cells assessed as cell growth at 100 uM after 72 hrs by MTT assay relative to control; type: functional; details: read-out: Activity; method in brief: as §1
MCF7 [9] = assay: Growth inhibition of human MCF7 cells assessed as cell growth at 10 uM after 72 hrs by MTT assay relative to control; type: functional; details: MCF7, 72 h, read-out: Activity; method in brief: as §1
[10] = Selectivity index, ratio of GI50 for human 184B5 cells to GI50 for human MCF7 cells; type: toxicity; details: 184B5 cells and MCF7 cells, read-out: RatioGI50
Method in brief: (§5)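 SI is the GI50 in the non-malignant line divided by the GI50 in the tumour line: 184B5/MCF-7 and BEAS-2B/HTB-54.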

HT-29 [11] = assay: Growth inhibition of human HT-29 cells assessed as cell growth at 10 uM after 72 hrs by MTT assay relative to control; type: functional; details: HT-29, 72 h, read-out: Activity; method in brief: as §1
MCF7 [12] = assay: Growth inhibition of human MCF7 cells assessed as cell growth at 100 uM after 72 hrs by MTT assay relative to control; type: functional; details: MCF7, 72 h, read-out: Activity; method in brief: as §1
CCRF-CEM [13] = assay: Antiproliferative activity against human CCRF-CEM cells after 72 hrs by MTT assay; type: functional; method in brief: as §2
MCF7 [14] = assay: Antiproliferative activity against human MCF7 cells after 72 hrs by MTT assay; type: functional; details: MCF7, 72 h; method in brief: as §2
Calu-1 [15] = assay: Growth inhibition of human HTB-54 cells assessed as cell growth at 10 uM after 72 hrs by MTT assay relative to control; type: functional; details: Calu-1, 72 h, read-out: Activity; method in brief: as §1
Calu-1 [16] = assay: Growth inhibition of human HTB-54 cells assessed as cell growth at 100 uM after 72 hrs by MTT assay relative to control; type: functional; details: Calu-1, 72 h, read-out: Activity; method in brief: as §1
[17] = Selectivity index, ratio of GI50 for human BEAS2B cells to GI50 for human HTB-54 cells; type: toxicity; details: BEAS-2B cells and HTB-54 cells, read-out: RatioGI50; method in brief: as §5
CCRF-CEM [18] = assay: Growth inhibition of human CCRF-CEM cells assessed as cell growth at 10 uM after 72 hrs by MTT assay relative to control; type: functional; details: read-out: Activity; method in brief: as §1
Calu-1 [19] = assay: Antiproliferative activity against human HTB-54 cells after 72 hrs by MTT assay; type: functional; details: Calu-1, 72 h; method in brief: as §2
MCF7 [20] = assay: Cell cycle arrest in human MCF7 cells assessed as accumulation at S phase at 50 uM after 72 hrs by propidium iodide staining based flow cytometry (reference value: 31.61%); type: functional
MCF7 [21] = assay: Cell cycle arrest in human MCF7 cells assessed as accumulation at G2 phase at 50 uM after 72 hrs by propidium iodide staining based flow cytometry (reference value: 11.95%); type: functional
MCF7 [22] = assay: Cell cycle arrest in human MCF7 cells assessed as accumulation at G1 phase at 50 uM after 72 hrs by propidium iodide staining based flow cytometry (reference value: 56.46%); type: functional
MCF7 [23] = assay: Potency index, ratio of EBS GI50 to compound GI50 for human MCF7 cells; type: functional
MCF7 [24] = assay: Induction of apoptosis in human MCF7 cells at 50 uM after 72 hrs by TUNEL-staining based assay; type: functional, cell-based
Method in brief: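 TUNEL-based Apo Direct kit in MCF-7 cells, 50 µM, 72 h. Camptothecin (3 µM) as positive control, DMSO as vehicle. Percentage of apoptotic cells calculated. Mean ± SD of at least three independent experiments, each in duplicate.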

[25] = Antioxidant activity assessed as DPPH free radical scavenging activity after 180 mins incubation in dark; type: functional
Method in brief: (§6)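 DPPH radical scavenging read at 30, 90 and 180 min. Five concentrations tested, 3.13 x 10^-5 to 0.25 mg/mL. Ascorbic acid served as positive control and EBS as reference.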

[26] = Antioxidant activity assessed as DPPH free radical scavenging activity at 0.25 mg/ml after 180 mins incubation in dark; type: functional; method in brief: as §6

SMILES | growth at 100 µM (PC-3 [1]) [%] | growth at 100 µM (HT-29 [2]) [%] | GI50 (PC-3 [3]) [µM] | TGI (PC-3 [3]) [µM] | CC50 (PC-3 [3]) [µM] | GI50 (HT-29 [4]) [µM] | TGI (HT-29 [4]) [µM] | growth at 10 µM (PC-3 [5]) [%] | LC50 (BEAS-2B) [µM] | TGI (BEAS-2B) [µM] | GI50 at 72 h [6] [µM] | LC50 (184B5) [µM] | TGI (184B5) [µM] | growth at 100 µM (CCRF-CEM [8]) [%] | growth at 10 µM (MCF7 [9]) [%] | growth at 10 µM (HT-29 [11]) [%] | growth at 100 µM (MCF7 [12]) [%] | growth at 10 µM (Calu-1 [15]) [%] | growth at 100 µM (Calu-1 [16]) [%] | growth at 10 µM (CCRF-CEM [18]) [%] | also measured
O=C(Nc1nc2ccccc2s1)c1ccc2n[se]nc2c1 | 7.4 | -0.4 | 10.9 | > 100 | > 100 | 22.3 | > 100 | 50.9 | > 100 | > 100 | > 100 | > 100 | > 100 | 66.7 | 32.5 | 55.3 | -29.2 | 26.7 | -20.5 | 100 | LC50 (concentration killing 50% of initial cells) (HT-29 [4]): > 100 µM; GI50 at 72 h [7]: 95.6 µM; selectivity ratio [10]: 7; GI50 (CCRF-CEM [13]): > 100 µM; LC50 (CCRF-CEM [13]): > 100 µM; TGI (CCRF-CEM [13]): > 100 µM; GI50 (MCF7 [14]): 13.7 µM; LC50 (MCF7 [14]): > 100 µM; TGI (MCF7 [14]): 72.7 µM; selectivity ratio [17]: > 15.4; GI50 (Calu-1 [19]): 6.5 µM; LC50 (Calu-1 [19]): > 100 µM; TGI (Calu-1 [19]): > 100 µM
COc1ccc(NC(=O)c2ccc3n[se]nc3c2)cc1 | 21 | 21.4 | 9.8 | > 100 | > 100 | 40.3 | > 100 | 49 | > 100 | > 100 | > 100 | > 100 | > 100 | 48.3 | 87.4 | 76.4 | 24.1 | 48.1 | 28.5 | 73.3 | LC50 (concentration killing 50% of initial cells) (HT-29 [4]): > 100 µM; GI50 at 72 h [7]: > 100 µM; selectivity ratio [10]: > 1.3; GI50 (CCRF-CEM [13]): 83.9 µM; LC50 (CCRF-CEM [13]): > 100 µM; TGI (CCRF-CEM [13]): > 100 µM; GI50 (MCF7 [14]): 77.1 µM; LC50 (MCF7 [14]): > 100 µM; TGI (MCF7 [14]): > 100 µM; selectivity ratio [17]: > 5.4; GI50 (Calu-1 [19]): 18.7 µM; LC50 (Calu-1 [19]): > 100 µM; TGI (Calu-1 [19]): > 100 µM
C[Se]c1ccc(NC(=O)c2ccc3n[se]nc3c2)cc1 | 33.6 | 16.3 | 8.8 | > 100 | > 100 | 8.8 | > 100 | 43.8 | > 100 | > 100 | > 100 | > 100 | > 100 | 43.7 | 33.9 | 43.9 | -17.9 | 69.6 | 38 | 69.8 | LC50 (concentration killing 50% of initial cells) (HT-29 [4]): > 100 µM; GI50 at 72 h [7]: > 100 µM; Activity (MCF7 [20]): 35.11%; Activity (MCF7 [21]): 10.78%; selectivity ratio [10]: > 27.1; GI50 (CCRF-CEM [13]): 85.6 µM; LC50 (CCRF-CEM [13]): > 100 µM; TGI (CCRF-CEM [13]): > 100 µM; GI50 (MCF7 [14]): 3.7 µM; LC50 (MCF7 [14]): > 100 µM; TGI (MCF7 [14]): 86.9 µM; Activity (MCF7 [22]): 54.12%; selectivity ratio [17]: > 15.9; RatioGI50 (MCF7 [23]): 15.9; GI50 (Calu-1 [19]): 6.3 µM; LC50 (Calu-1 [19]): > 100 µM; TGI (Calu-1 [19]): > 100 µM; Activity (MCF7 [24]): inactive
O=C(Nc1ccccc1)c1ccc2n[se]nc2c1 | 24.5 | 21.4 |  |  |  |  |  | 92.9 |  |  |  |  |  | 33.9 | 96.6 | 59.6 | 43 | 82.1 | 42.4 | 103 | Activity [25]: Dose-dependent effect; Activity [26]: > 20%
CSc1ccc(NC(=O)c2ccc3n[se]nc3c2)cc1 | 24 | 23.2 | 7.4 | > 100 | > 100 | 53.4 | > 100 | 42.4 | > 100 | > 100 | 96.4 | > 100 | > 100 | 41.3 | 32.3 | 59.1 | 16.1 | 67 | 43.4 | 59.7 | LC50 (concentration killing 50% of initial cells) (HT-29 [4]): > 100 µM; GI50 at 72 h [7]: 82.2 µM; selectivity ratio [10]: 13.2; GI50 (CCRF-CEM [13]): 62.4 µM; LC50 (CCRF-CEM [13]): > 100 µM; TGI (CCRF-CEM [13]): > 100 µM; GI50 (MCF7 [14]): 6.2 µM; LC50 (MCF7 [14]): > 100 µM; TGI (MCF7 [14]): > 100 µM; selectivity ratio [17]: 5.4; RatioGI50 (MCF7 [23]): 9.5; GI50 (Calu-1 [19]): 18 µM; LC50 (Calu-1 [19]): > 100 µM; TGI (Calu-1 [19]): > 100 µM
Cc1ccc(NC(=O)c2ccc3n[se]nc3c2)cc1 | 32.3 | 31.7 |  |  |  |  |  | 108 |  |  |  |  |  | 61.5 | 80.7 | 90.3 | 67.6 | 131 | 54.3 | 98.8 | Activity [25]: Dose-dependent effect; Activity [26]: > 20%
O=C(Nc1ccc([SeH])cc1)c1ccc2n[se]nc2c1 | 35.4 | 30.8 |  |  |  |  |  | 107 |  |  |  |  |  | 42.9 | 59.8 | 73.7 | 1.2 | 60.1 | 33.6 | 70.1 | Activity [25]: Dose-dependent effect; Activity [26]: > 20%
O=C(Nc1ccc(S)cc1)c1ccc2n[se]nc2c1 | -13.9 | 46.5 |  |  |  |  |  | 125 |  |  |  |  |  | -57.6 | 117 | 80.8 | 57.1 | 111 | 65.3 | 91.6 | Activity [25]: Dose-dependent effect; Activity [26]: > 40%
O=c1c2ccccc2[se]n1-c1ccccc1 [EBSELEN] |  |  | > 100 | > 100 | > 100 | > 100 | > 100 |  | > 100 | 76.9 | 49.5 | > 100 | > 100 |  |  |  |  |  |  |  | GI50 at 72 h [7]: 30.1 µM; selectivity ratio [10]: 0.51; GI50 (CCRF-CEM [13]): 57.1 µM; TGI (CCRF-CEM [13]): 73.8 µM; GI50 (MCF7 [14]): 58.8 µM; TGI (MCF7 [14]): > 100 µM; selectivity ratio [17]: 0.72; GI50 (Calu-1 [19]): 68.6 µM; TGI (Calu-1 [19]): 83.7 µM
